Results published in ChEMBL document CHEMBL1129996, “1-Aryl-3,5-dihydro-4H-2,3-benzodiazepin-4-ones: novel AMPA receptor antagonists” (J Med Chem, 1997).
Where “and” joins values, the source holds several entries; their conditions need not be identical. Identical values can stand only once. Each block holds one molecule with its values, some of them ahead of it.

Experiments:
[1] = Relative lipophilicity of compound; assay type: physicochemical; settings: reversed-phase TLC, acetone/water 2:1
Outline: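 Reversed-phase TLC type lipophilicity: plates dried 105 °C 1 h, mobile phase acetone:water 2:1, 1 µL of 3 mg/mL CHCl3 solution spotted; five runs with varied positions, mean Rf converted as Rm = log[(1/Rf) - 1].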

Mus musculus [2] = organism: Mus musculus; experiment: Audiogenic seizures after concomitant treatment with Flumazenil (24.72 uM) in DBA / 2 mice tonic phase; assay type: functional
Mus musculus [3] = experiment: Anticonvulsant activity against the clonic seizures induced by icv injection of AMPA in DBA / 2 mice at a dose range of 10-66 uM/kg; assay type: functional; settings: central
[4] = Motor toxicity in 50% of mice on locomotion assessed by Rotarod test following 30 min ip administration; assay type: organism-based; settings: mouse, in vivo
Outline: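 Male Swiss mice (20-26 g, 48-54 days), groups of 10, trained on rotarod (3 cm, 8 rpm); tested 30 min after ip dosing. Impairment = failure to stay on for 2 min; TD50 (95% confidence limits) by Litchfield-Wilcoxon.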

Mus musculus [5] = organism: Mus musculus; experiment: Audiogenic seizures after concomitant treatment with Flumazenil (24.72 uM) in DBA / 2 mice clonic phase; assay type: functional
Mus musculus [6] = organism: Mus musculus; experiment: Audiogenic seizures after concomitant treatment with Flumazenil (8.24 uM) in DBA / 2 mice clonic phase; assay type: functional
Mus musculus [7] = experiment: Anticonvulsant activity against the tonic seizures induced by icv injection of AMPA in DBA / 2 mice at a dose range of 10-66 uM/kg; assay type: functional; settings: central
[8] = Therapeutic index it is the ratio between TD50 and ED50 (from the clonic phase of the audiogenic seizures); settings: read-out: TI
Outline: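 Therapeutic index computed as rotarod TD50 divided by ED50 for the clonic phase of audiogenic seizures in DBA/2 mice.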

Mus musculus [9] = organism: Mus musculus; experiment: Audiogenic seizures after concomitant treatment with Flumazenil (8.24 uM) in DBA / 2 mice tonic phase; assay type: functional
Mus musculus [10] = experiment: Anticonvulsant activity against clonic phase of the audiogenic seizures in DBA / 2 mice 30 min after ip administration at a dose range 10-66 uM/kg; assay type: functional; settings: 0.5 h
Outline: (§1)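 Groups of 10 DBA/2 mice of either sex; drug ip (0.1 mL/10 g) as fresh solution in 50% DMSO/50% saline, 30 min before auditory stimulation (12-16 kHz, 109 dB, 60 s or until tonic extension) under perspex dome after 60 s habituation. Latency and incidence of wild running, clonic and tonic phases scored; ED50 (95% confidence limits) by Litchfield-Wilcoxon.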

Mus musculus [11] = experiment: Anticonvulsant activity against tonic phase of the audiogenic seizures in DBA / 2 mice 30 min after ip administration at a dose range 10-66 uM/kg; assay type: functional; settings: 0.5 h; outline: as §1
Mus musculus [12] = experiment: Anticonvulsant activity against clonic phase of the audiogenic seizures in DBA / 2 mice 30 min after ip administration at a dose range 3.3-100 uM/kg; assay type: functional; settings: 0.5 h; outline: as §1
Mus musculus [13] = experiment: Pentylenetetrazole-induced seizures in Swiss mice after 45 min pretreatment at a dose range 10-150 uM/kg; assay type: functional
Mus musculus [14] = experiment: Anticonvulsant activity against the clonic seizures induced by icv injection of AMPA in DBA / 2 mice at a dose range of 10-100 uM/kg; assay type: functional; settings: central
Mus musculus [15] = experiment: Anticonvulsant activity against the maximal electroshock in Swiss mice after 45 minutes pretreatment at a dose range 10-150 uM/kg; assay type: functional
Outline: (§2)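 Swiss mice dosed ip in 50% DMSO/50% saline 45 min before ear-clip electroshock (50 mA, 20 ms pulses, 35 Hz, 400 ms). Protection = abolition of tonic hindlimb extension. Usually 4-5 doses with 8-10 mice each; ED50 (95% confidence limits) by Litchfield-Wilcoxon.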

Mus musculus [16] = experiment: Anticonvulsant activity against tonic phase of the audiogenic seizures in DBA / 2 mice 30 min after ip administration at a dose range 3.3-100 uM/kg; assay type: functional; settings: 0.5 h; outline: as §1
Mus musculus [17] = experiment: Audiogenic seizures after pretreatment with Aniracetam in DBA / 2 mice tonic phase at a dose range of 10-200 uM/kg; assay type: functional
Outline: (§3)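 DBA/2 mice pretreated with aniracetam 50 nmol icv 60 min before auditory testing, with ip 2,3-benzodiazepine; audiogenic clonic and tonic phases scored; ED50 by Litchfield-Wilcoxon.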

Mus musculus [18] = experiment: Audiogenic seizures after pretreatment with Aniracetam in DBA / 2 mice clonic phase at a dose range of 10-200 uM/kg; assay type: functional; outline: as §3
Mus musculus [19] = experiment: Anticonvulsant activity against the tonic seizures induced by icv injection of AMPA in DBA / 2 mice at a dose range of 10-100 uM/kg; assay type: functional; settings: central
Mus musculus [20] = experiment: Anticonvulsant activity against tonic phase of the audiogenic seizures in DBA / 2 mice 30 min after ip administration at a dose range 3.3-66 uM/kg; assay type: functional; settings: 0.5 h
Outline: (§4)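 Groups of 10 DBA/2 mice of either sex, dosed ip (0.1 mL/10 g) with fresh solution in 50% DMSO/50% saline; 30 min later exposed under a perspex dome (after 60 s habituation) to 12-16 kHz, 109 dB sound for 60 s or until tonic extension. Scored for latency and incidence of wild running, clonus, tonus; ED50 (95% limits) by Litchfield-Wilcoxon.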

Mus musculus [21] = experiment: Anticonvulsant activity against the maximal electroshock in Swiss mice after 45 minutes pretreatment at a dose range 10-100 uM/kg; assay type: functional; outline: as §2
Mus musculus [22] = experiment: Anticonvulsant activity against clonic phase of the audiogenic seizures in DBA / 2 mice 30 min after ip administration at a dose range 3.3-66 uM/kg; assay type: functional; settings: 0.5 h; outline: as §4
Mus musculus [23] = experiment: Pentylenetetrazole-induced seizures in Swiss mice after 45 min pretreatment at a dose range 10-100 uM/kg; assay type: functional
Outline: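 Male Swiss mice (20-26 g), compound ip in 50% DMSO/50% saline 45 min before sc pentylenetetrazole at CD97 (85 mg/kg), then observed 30 min. Protection is absence of clonic spasms lasting at least 5 s. Typically 4-5 doses, 8-10 mice per dose. ED50 with 95% confidence limits by Litchfield and Wilcoxon.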

Rm [1]: -0.525
Compound: COc1cc2c(cc1OC)C(c1cccc(N)c1)=NNC(=O)C2
ED50 (Mus musculus [2]): 17.5 µmol/kg
ED50 (Mus musculus [3]): 30.9 µmol/kg
TD50 at 0.5 h [4]: 51.5 µmol/kg
ED50 (Mus musculus [5]): 29.2 µmol/kg
ED50 (Mus musculus [6]): 21 µmol/kg
ED50 (Mus musculus [7]): 27.8 µmol/kg
therapeutic index (TD50/ED50) [8]: 2.7
ED50 (Mus musculus [9]): 18.2 µmol/kg
ED50 (Mus musculus [10]): 19.3 µmol/kg and 6 mg/kg
ED50 (Mus musculus [11]): 18.3 µmol/kg and 5.69 mg/kg

Rm [1]: -0.602
Compound: COc1cc2c(cc1OC)C(c1ccc(N)cc1)=NNC(=O)C2
ED50 (Mus musculus [12]): 15 µmol/kg and 4.66 mg/kg
ED50 (Mus musculus [13]): 22.6 µmol/kg
ED50 (Mus musculus [2]): 10.2 µmol/kg
TD50 at 0.5 h [4]: 56.8 µmol/kg
ED50 (Mus musculus [14]): 32.1 µmol/kg
ED50 (Mus musculus [15]): 15.9 µmol/kg
ED50 (Mus musculus [16]): 12.6 µmol/kg and 3.92 mg/kg
ED50 (Mus musculus [5]): 12 µmol/kg
ED50 (Mus musculus [17]): 58.2 µmol/kg
ED50 (Mus musculus [6]): 14.1 µmol/kg
therapeutic index (TD50/ED50) [8]: 3.8
ED50 (Mus musculus [18]): 65.2 µmol/kg
ED50 (Mus musculus [9]): 12 µmol/kg
ED50 (Mus musculus [19]): 25 µmol/kg

Compound: CC1=NN=C(c2ccc(N)cc2)c2cc3c(cc2C1)OCO3 [GYKI-52466]
Rm [1]: -0.298
ED50 (Mus musculus [2]): 29.7 µmol/kg
ED50 (Mus musculus [20]): 25.3 µmol/kg and 7.41 mg/kg
ED50 (Mus musculus [21]): 35.7 µmol/kg
TD50 at 0.5 h [4]: 76.1 µmol/kg
ED50 (Mus musculus [14]): 57.5 µmol/kg
ED50 (Mus musculus [5]): 39.5 µmol/kg
ED50 (Mus musculus [17]): 100 µmol/kg
ED50 (Mus musculus [6]): 37.8 µmol/kg
ED50 (Mus musculus [22]): 35.8 µmol/kg and 10.5 mg/kg
ED50 (Mus musculus [18]): 134 µmol/kg
ED50 (Mus musculus [9]): 26.7 µmol/kg
ED50 (Mus musculus [19]): 40.5 µmol/kg
ED50 (Mus musculus [23]): 68.3 µmol/kg
